Test results taken from ChEMBL document CHEMBL3044834, “Novel protoporphyrinogen oxidase inhibitors: 3H-pyrazolo[3,4-d][1,2,3]triazin-4-one derivatives” (J Agric Food Chem, 2008).
pIC50: −log10 of the molar value.

Key:
[1] = tested on: Echinochloa crus-galli; assay: Herbicidal activity against Echinochloa crus-galli (barnyard grass) assessed as inhibition of fresh weed plant weight at 45 g/ha using pre-emergence treatment protocol; assay type: functional
[2] = tested on: Digitaria sanguinalis; assay: Herbicidal activity against Digitaria sanguinalis (hairy crabgrass) assessed as inhibition of fresh weed plant weight at 187.5 g/ha using pre-emergence treatment protocol; assay type: functional
[3] = tested on: Digitaria sanguinalis; assay: Herbicidal activity against Digitaria sanguinalis (hairy crabgrass) assessed as inhibition of fresh weed plant weight at 45 g/ha using pre-emergence treatment protocol; assay type: functional
[4] = tested on: Amaranthus retroflexus; assay: Herbicidal activity against Amaranthus retroflexus assessed as inhibition of fresh weed plant weight at 22.5 g/ha using pre-emergence treatment protocol; assay type: functional
[5] = tested on: Brassica rapa subsp. oleifera; assay: Herbicidal activity against Brassica rapa subsp. oleifera assessed as inhibition of fresh weed plant weight at 22.5 g/ha using pre-emergence treatment protocol; assay type: functional
[6] = tested on: Echinochloa crus-galli; assay: Herbicidal activity against Echinochloa crus-galli (barnyard grass) assessed as inhibition of fresh weed plant weight at 22.5 g/ha using pre-emergence treatment protocol; assay type: functional
How it was run: (§1)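 Test compounds made up as emulsions by dissolving in 100 µL N,N-dimethylformamide, then adding a little Tween 20 and water. For post-emergence, weed seedlings at one leaf and one stem were sprayed at the same rates as the pre-emergence test. Fresh weight was recorded 15 days after treatment and expressed as percent inhibition versus controls. All treatments were run in triplicate.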

[7] = tested on: Echinochloa crus-galli; assay: Herbicidal activity against Echinochloa crus-galli (barnyard grass) assessed as inhibition of fresh weed plant weight at 187.5 g/ha using pre-emergence treatment protocol; assay type: functional; how it was run: as §1
[8] = tested on: Brassica rapa subsp. oleifera; assay: Herbicidal activity against Brassica rapa subsp. oleifera assessed as inhibition of fresh weed plant weight at 45 g/ha using pre-emergence treatment protocol; assay type: functional
[9] = tested on: Brassica rapa subsp. oleifera; assay: Herbicidal activity against Brassica rapa subsp. oleifera assessed as inhibition of fresh weed plant weight at 187.5 g/ha using pre-emergence treatment protocol; assay type: functional
[10] = tested on: Amaranthus retroflexus; assay: Herbicidal activity against Amaranthus retroflexus assessed as inhibition of fresh weed plant weight at 187.5 g/ha using pre-emergence treatment protocol; assay type: functional
[11] = tested on: Echinochloa crus-galli; assay: Herbicidal activity against Echinochloa crus-galli (barnyard grass) assessed as inhibition of fresh weed plant weight at 93.75 g/ha using pre-emergence treatment protocol; assay type: functional
[12] = tested on: Digitaria sanguinalis; assay: Herbicidal activity against Digitaria sanguinalis (hairy crabgrass) assessed as inhibition of fresh weed plant weight at 93.75 g/ha using pre-emergence treatment protocol; assay type: functional
[13] = target: T1, Protoporphyrinogen IX oxidase (Zea mays, UniProt Q9M629); assay: Inhibition of protoporphyrinogen oxidase in Zea mays (maize) seedlings leaves etioplasts using protoporphyrinogen IX incubated for 30 min by fluorescence spectroscopy
T1 sequence (Q9M629 whole entry): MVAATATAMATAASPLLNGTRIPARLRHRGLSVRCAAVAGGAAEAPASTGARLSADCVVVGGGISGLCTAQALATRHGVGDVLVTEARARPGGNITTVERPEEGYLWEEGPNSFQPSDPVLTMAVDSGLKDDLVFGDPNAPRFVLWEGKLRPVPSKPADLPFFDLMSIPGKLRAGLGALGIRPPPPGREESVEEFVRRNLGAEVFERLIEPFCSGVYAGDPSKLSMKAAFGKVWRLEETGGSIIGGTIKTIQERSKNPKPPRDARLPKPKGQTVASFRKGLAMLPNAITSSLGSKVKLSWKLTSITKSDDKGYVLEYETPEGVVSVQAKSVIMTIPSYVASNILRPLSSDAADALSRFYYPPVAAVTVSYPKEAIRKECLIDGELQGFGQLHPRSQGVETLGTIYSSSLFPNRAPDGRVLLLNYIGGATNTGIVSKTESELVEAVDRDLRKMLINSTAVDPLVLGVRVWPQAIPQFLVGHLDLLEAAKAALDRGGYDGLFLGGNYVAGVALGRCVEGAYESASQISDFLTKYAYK

[14] = tested on: Digitaria sanguinalis; assay: Herbicidal activity against Digitaria sanguinalis (hairy crabgrass) assessed as inhibition of fresh weed plant weight at 22.5 g/ha using pre-emergence treatment protocol; assay type: functional
[15] = tested on: Brassica rapa subsp. oleifera; assay: Herbicidal activity against Brassica rapa subsp. oleifera assessed as inhibition of fresh weed plant weight at 93.75 g/ha using pre-emergence treatment protocol; assay type: functional
[16] = tested on: Amaranthus retroflexus; assay: Herbicidal activity against Amaranthus retroflexus assessed as inhibition of fresh weed plant weight at 45 g/ha using pre-emergence treatment protocol; assay type: functional
[17] = tested on: Amaranthus retroflexus; assay: Herbicidal activity against Amaranthus retroflexus assessed as inhibition of fresh weed plant weight at 93.75 g/ha using pre-emergence treatment protocol; assay type: functional

SMILES: C#CCN1C(=O)COc2cc(F)c(N3C(=O)C4=C(CCCC4)C3=O)cc21 [FLUMIOXAZIN]
- inhibition at 45 g/ha [1]: 71.4%
- inhibition at 187.5 g/ha [2]: 100%
- inhibition at 45 g/ha [3]: 100%
- inhibition at 22.5 g/ha [4]: 100%
- inhibition at 22.5 g/ha [5]: 92.6%
- inhibition at 22.5 g/ha [6]: 40.9%
- inhibition at 187.5 g/ha [7]: 100%
- inhibition at 45 g/ha [8]: 100%
- inhibition at 187.5 g/ha [9]: 100%
- inhibition at 187.5 g/ha [10]: 100%
- inhibition at 93.75 g/ha [11]: 100%
- inhibition at 93.75 g/ha [12]: 100%
- pIC50 [13]: 8.49
- inhibition at 22.5 g/ha [14]: 85.4%
- inhibition at 93.75 g/ha [15]: 100%
- inhibition at 45 g/ha [16]: 100%
- inhibition at 93.75 g/ha [17]: 100%
